Test results taken from ChEMBL document CHEMBL2010648, “Discovery of novel anti-inflammatory drug-like compounds by aligning in silico and in vivo screening: the nitroindazolinone chemotype” (Eur J Med Chem, 2011).

Assays:
Danio rerio [1] = species on record: Danio rerio; test: Antiinflammatory activity in transgenic zebrafish larvae harboring Fli-1 gene assessed as LPS-stimulated leukocyte migration to injury zone of tail transected larvae at 10 uM after 20 to 22 hrs by microscopy; assay type: functional
In short: (§1)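 Transgenic fli-1:EGFP zebrafish were reared in E3 at 28 °C, with PTU added at 20 hpf. Compounds were dissolved in DMSO and diluted in Danieau's, with final DMSO ≤1%. Ten 4-dpf larvae per group were pretreated for 1 h, anaesthetised with tricaine and tail-transected. They were then incubated with compound plus LPS for 20–22 h, fixed in 4% PFA and stained with Leucognost. Leukocyte migration to the tail tip was scored microscopically as relative leukocyte migration. Run in triplicate.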

Danio rerio [2] = species on record: Danio rerio; test: Antiinflammatory activity in transgenic zebrafish larvae harboring Fli-1 gene assessed as LPS-stimulated leukocyte migration to injury zone of tail transected larvae at 30 uM after 20 to 22 hrs by microscopy; assay type: functional; in short: as §1
Danio rerio [3] = species on record: Danio rerio; test: Toxicity in transgenic zebrafish larvae harboring Fli-1 gene assessed as maximum tolerated dosage after 24 hrs; assay type: organism-based; details: in vivo
In short: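 Fertilized eggs of the fli-1:EGFP line reared in E3 embryo medium at 28 °C, with PTU added at 20 hpf to block pigmentation. Compounds were dissolved in DMSO and diluted in Danieau's 0.3X, final DMSO ≤1%. Larvae at 4 dpf, 5 per well, were exposed for 24 h to 10, 30 and 100 (highest) concentrations and checked by light microscopy at 5 dpf. MTC is the highest concentration giving no death or toxicity signs.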

Danio rerio [4] = species on record: Danio rerio; test: Antiinflammatory activity in transgenic zebrafish larvae harboring Fli-1 gene assessed as LPS-stimulated leukocyte migration to injury zone of tail transected larvae at 3 uM after 20 to 22 hrs by microscopy; assay type: functional; in short: as §1
Danio rerio [5] = species on record: Danio rerio; test: Antiinflammatory activity in transgenic zebrafish larvae harboring Fli-1 gene assessed as LPS-stimulated leukocyte migration to injury zone of tail transected larvae at 100 uM after 20 to 22 hrs by microscopy; assay type: functional; in short: as §1
Danio rerio [6] = species on record: Danio rerio; test: Antiinflammatory activity in transgenic zebrafish larvae harboring Fli-1 gene assessed as LPS-stimulated leukocyte migration to injury zone of tail transected larvae at 1 uM after 20 to 22 hrs by microscopy; assay type: functional; in short: as §1
Mus musculus [7] = species on record: Mus musculus; test: Inhibition of MPO activity in TPA-induced Swiss mouse ear tissue homogenates after 3 mins relative to control; assay type: functional, organism-based; parameters: concentration or dose not given beside the values
In short: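 Ear tissue was homogenised at 0 °C in 80 mM phosphate buffer with 0.5% HTAB, then centrifuged at 10300g for 20 min at 4 °C. Supernatant, in triplicate, was mixed with phosphate buffer (pH 5.4) and H2O2. The reaction was started with TMB in 8% DMF, run 3 min at 37 °C and stopped with NaOAc/HOAc pH 3.0. A630 was read, and inhibition % was calculated versus the vehicle group.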

Mus musculus [8] = test: Antiinflammatory activity against TPA-induced ear edema in Swiss mouse assessed as inhibition of increase in ear weight at 0.5 mg/ear administered topically measured after 4 hrs relative to control; assay type: functional
In short: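 Female Swiss mice (25–30 g, groups of six) received TPA in acetone topically on the right ear, with the left ear as control. Compound in acetone was applied at the same time. After 4 h, 6 mm punches from both ears were weighed. Oedema was taken as the weight difference between ears, and inhibition % was calculated versus the vehicle group. Mean ± SEM, Dunnett's test.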

J774 [9] = test: Cytotoxicity against mouse J774 cells at 100 ug/mL after 24 hrs by MTT assay; assay type: functional
In short: (§2)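 J774 macrophages in RPMI-1640 with 20% heat-inactivated FCS were seeded at 70,000 cells/well and allowed to attach for 24 h at 37 °C. They were exposed to compounds for 24 h (final DMSO ≤0.2%), then given MTT 0.4 mg/mL for 60 min; formazan was dissolved in DMSO and read at OD595. %Cytotoxicity was calculated against growth controls, corrected for compound-in-medium blanks. Each concentration was tested three times, in duplicate assays.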

J774 [10] = test: Cytotoxicity against mouse J774 cells at 1 ug/mL after 24 hrs by MTT assay; assay type: functional; in short: as §2
J774 [11] = test: Cytotoxicity against mouse J774 cells at 10 ug/mL after 24 hrs by MTT assay; assay type: functional; in short: as §2

| SMILES | Ratio (Danio rerio [1]) | Ratio (Danio rerio [2]) | MTD (Danio rerio [3]) | Ratio (Danio rerio [4]) | Ratio (Danio rerio [5]) | Ratio (Danio rerio [6]) | inhibition (Mus musculus [7]) | inhibition (INH) (Mus musculus [8]) | Activity (J774 [9]) | Activity (J774 [10]) | Activity (J774 [11]) |
| --- | --- | --- | --- | --- | --- | --- | --- | --- | --- | --- | --- |
| CN(C)CCCOc1nn(Cc2ccccc2F)c2ccc([N+](=O)[O-])cc12 | 0.89 | 0.97 | 30 µM | 0.74 | – | – | – | – | – | – | – |
| O=[N+]([O-])c1ccc2c(c1)CC([O-])=N[N+]21CCCCC1 | 0.86 | 0.89 | > 100 µM | – | 0.81 | – | – | – | – | – | – |
| O=c1[nH]n(Cc2ccccc2Cl)c2ccc([N+](=O)[O-])cc12 | 0.22 | 0.26 | 30 µM | 0.78 | – | – | – | – | – | – | – |
| O=c1[nH]n(Cc2cccc(Cn3[nH]c(=O)c4cc([N+](=O)[O-])ccc43)c2)c2ccc([N+](=O)[O-])cc12 | 0.64 | – | 10 µM | 0.8 | – | 0.87 | – | – | – | – | – |
| O=c1c2cc([N+](=O)[O-])ccc2[nH]n1Cc1ccccn1 | 0.94 | 0.62 | > 100 µM | – | 0.66 | – | – | – | – | – | – |
| O=[N+]([O-])c1ccc2c(c1)c(OCc1ccccc1)nn2Cc1ccccc1 | 0.73 | – | 10 µM | 0.75 | – | 0.94 | – | – | – | – | – |
| O=C1Nc2cc([N+](=O)[O-])ccc2N2Cc3ccccc3CC12 (stereo not drawn) | 0.77 | – | 10 µM | 0.71 | – | 0.75 | – | – | – | – | – |
| O=c1[nH]n(Cc2ccccc2F)c2ccccc12 | 0.25 | 0.17 | 30 µM | 0.46 | – | – | -3% | 32% | – | – | – |
| O=C(NN1Cc2ccccc2C1)c1cc([N+](=O)[O-])ccc1Cl | 0.93 | 0.93 | > 100 µM | – | 0.7 | – | – | – | – | – | – |
| O=c1c2cc([N+](=O)[O-])ccc2n2n1Cc1ccccc1C2 | 0.29 | – | 10 µM | 0.54 | – | 0.56 | – | – | – | – | – |
| O=c1[nH]n(Cc2ccccc2F)c2ccc([N+](=O)[O-])cc12 | 0.3 | – | 10 µM | 0.84 | – | 0.91 | – | – | – | – | – |
| O=C(Cc1cc([N+](=O)[O-])ccc1F)NN1Cc2ccccc2C1 | 0.89 | 0.87 | > 100 µM | – | 0.5 | – | – | – | – | – | – |
| O=c1[nH]n(Cc2ccccc2OCc2ccccc2)c2ccc([N+](=O)[O-])cc12 | 0.84 | – | 10 µM | 0.76 | – | 0.94 | – | – | – | – | – |
| O=c1[nH]n(Cc2ccccc2O)c2ccc([N+](=O)[O-])cc12 | 0.86 | 0.61 | > 100 µM | – | 0.27 | – | – | – | – | – | – |
| CCOCc1ccccc1CCN1CC(=O)Nc2cc([N+](=O)[O-])ccc21 | 0.48 | – | 10 µM | 0.62 | – | 0.59 | – | – | – | – | – |
| O=c1c2cccnc2n2n1Cc1ccccc1C2 | 0.8 | 0.52 | 30 µM | 0.89 | – | – | – | – | – | – | – |
| O=c1[nH]n(Cc2ccccc2)c2ccc([N+](=O)[O-])cc12 | 0.46 | – | 10 µM | 0.67 | – | 0.88 | – | – | – | – | – |
| COc1nn(Cc2ccccc2F)c2ccc([N+](=O)[O-])cc12 | 0.92 | 0.87 | 30 µM | 0.86 | – | – | – | – | – | – | – |
| O=[N+]([O-])c1ccc2[nH]nc(OCc3ccccc3Cl)c2c1 | 0.41 | – | 10 µM | 0.65 | – | 0.62 | 63% | 91% | 96.4% | 4.4% | 9.4% |
| O=c1[nH]n(Cc2ccccc2-c2ccccc2Cn2[nH]c(=O)c3cc([N+](=O)[O-])ccc32)c2ccc([N+](=O)[O-])cc12 | 0.85 | – | 10 µM | 0.92 | – | 0.72 | – | – | – | – | – |
| COc1ccc(Cn2[nH]c(=O)c3cc([N+](=O)[O-])ccc32)cc1 | 0.8 | – | 10 µM | 0.87 | – | 0.87 | – | – | – | – | – |
| CCCn1c2ccc([N+](=O)[O-])cc2c(=O)n1Cc1ccccc1 | 0.86 | 0.16 | 30 µM | 0.89 | – | – | – | – | – | – | – |
| O=c1c2cc([N+](=O)[O-])ccc2[nH]n1Cc1ccccc1 | 0.81 | 0.65 | > 100 µM | – | 0.39 | – | – | – | – | – | – |
| O=c1[nH]n(Cc2ccccc2CCl)c2ccc([N+](=O)[O-])cc12 | 0.33 | – | 10 µM | 0.78 | – | 0.83 | – | – | – | – | – |
| COc1nn(Cc2ccccc2-c2ccccc2Cn2nc(OC)c3cc([N+](=O)[O-])ccc32)c2ccc([N+](=O)[O-])cc12 | 0.69 | – | 10 µM | 0.87 | – | 0.84 | – | – | – | – | – |
| Cn1c(=O)c2cc([N+](=O)[O-])ccc2n1Cc1ccccc1 | 0.46 | 0.26 | 30 µM | 0.6 | – | – | 56% | 97% | 58.4% | 32.8% | 43.9% |
| O=c1[nH]n(Cc2ccccn2)c2ccc([N+](=O)[O-])cc12 | 0.83 | 0.74 | > 100 µM | – | 0.59 | – | – | – | – | – | – |
| Cn1c2ccc([N+](=O)[O-])cc2c(=O)n1Cc1ccccc1 | 0.63 | 0.27 | 30 µM | 0.67 | – | – | 67% | 104% | 57.5% | 11.5% | 21% |
| O=C(NCc1cc([N+](=O)[O-])ccc1N1CCc2ccccc2C1)NCc1cc([N+](=O)[O-])ccc1N1CCc2ccccc2C1 | 0.81 | – | 10 µM | 0.82 | – | 0.85 | – | – | – | – | – |
